Hits are enriched below; roughly 1.8% of the tested compounds scored in any of these assays.
SKN-1 inh: suppressors of acrylamide-induced Pgst-4::GFP reporter in worms, primary screen, SKN-1 inhibitor project, whole organism, uHTS, GFP/RFP fluorescence ratio, strain VP596; 360,000 tested, 0.49% active; inhibition, % at 21.8 µM; C. elegans VP596 Pgst-4::GFP/RFP ratio, 24 h;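 active means interference check ratio from 0.5 to 1.5 plus GFP to RFP signal ratio inhibition reaching or exceeding a fixed threshold, cut at about 30% in these data, passing the limit was not always enough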
PABP FP inh: PABP poly(A) RNA binding inhibitors, primary screen, biochemical, fluorescence polarization, uHTS | calls only at 35 µM | 290,000 tested, 1% active | AID 2014, 2009;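 further: calls also rest on retests at 20 µM and on dose response follow-up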
Target sequence (P11940 whole entry, looked up): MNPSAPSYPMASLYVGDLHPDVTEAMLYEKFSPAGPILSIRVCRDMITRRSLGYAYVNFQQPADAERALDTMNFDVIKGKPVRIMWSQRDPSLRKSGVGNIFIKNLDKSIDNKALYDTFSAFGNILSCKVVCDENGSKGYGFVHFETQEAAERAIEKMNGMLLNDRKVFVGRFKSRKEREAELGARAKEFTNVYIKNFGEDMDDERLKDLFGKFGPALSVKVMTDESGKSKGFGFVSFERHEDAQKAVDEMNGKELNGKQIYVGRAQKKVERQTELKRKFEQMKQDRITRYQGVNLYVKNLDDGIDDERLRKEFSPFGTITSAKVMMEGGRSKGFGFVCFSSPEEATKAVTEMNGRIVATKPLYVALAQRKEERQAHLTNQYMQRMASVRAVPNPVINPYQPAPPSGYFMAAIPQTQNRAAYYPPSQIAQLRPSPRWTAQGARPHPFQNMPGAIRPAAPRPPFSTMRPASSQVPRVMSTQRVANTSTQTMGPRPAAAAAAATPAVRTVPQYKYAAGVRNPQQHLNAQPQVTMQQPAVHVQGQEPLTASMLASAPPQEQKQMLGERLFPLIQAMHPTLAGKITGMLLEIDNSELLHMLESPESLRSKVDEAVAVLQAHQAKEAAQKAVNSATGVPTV
eIF4H FP inh: human eIF4H binding inhibitors, primary screen, translation initiation inhibitor project, biochemical, uHTS, fluorescence polarization; Eukaryotic translation initiation factor 4H (Homo sapiens), Q15056; eIF4H fluorescence polarization binding assay; inhibition, % at 35 µM; 290,000 tested, 0.94% active; AID 2012, 2009;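 further: calls also rest on retests at 20 µM and on dose response follow-up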
MLLE-PAM2 inh: inhibitors of PABP1 MLLE–PAM2 peptide binding, primary screen, biochemical, fluorescence polarization, FITC-PAM2, GST-MLLE; Polyadenylate-binding protein 1 (Homo sapiens), P11940; inhibition, % at 20 µM; 360,000 tested, 0.36% active; AID 588489, 2011; in the data active means inhibition above about 35%, passing the limit was not always enough;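 further: plate controls were DMSO wells with GST-MLLE for no effect and wells lacking GST-MLLE protein for full effect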
MT1-MMP act inh: blockers of MT1-MMP proenzyme processing, primary screen, HT1080 RFP-PRO-GFP cells, GFP/RFP fluorescence; Matrix metalloproteinase-14 (Homo sapiens), P50281; GFP/RFP ratio fluorescence, overnight; percent of plate control window, DMSO zero; GFP/RFP ratio change, % at 20 µM; 360,000 tested, 0.061% active;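 active means GFP/RFP ratio change of at least 30% with cell ATP level not reduced by more than half and red fluorescence within 50% of control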
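Read-out: GFP/RFP fluorescence ratio; Test system: RFP-PRO-GFP reporter HT1080 cells; Compound dosing: single-point 20 µM compound, 1% DMSO; Times: overnight compound exposure at 37 °C.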
Active calls of the source: *; i = inactive; ? = inconclusive; . = not tested or not shown; + = active, no number. Unless noted, how the calls were made is not given here.

SMILES	SKN-1 inh	PABP FP inh	eIF4H FP inh	MLLE-PAM2 inh	MT1-MMP act inh
Cc1nc(NS(=O)(=O)c2ccccc2)sc1NC(=O)OC(C)C	7.7	i	-3.0	38.6*	0.7
Nc1c(C(=O)O)sc2nc(-c3ccccc3)cc(-c3ccc(Cl)cc3)c12	-9.3	i	12.5	-1.8	11.4
COc1cc(/C=N/NC(=O)CSc2n[nH]c(=O)[nH]c2=O)cc(OC)c1O	-1.7	+	12.7	5.9	-2.4
CCCCN1C[C@H](CSC)[C@@H](CC(=O)Nc2ccc(Br)cc2)C1=O	18.1	.	.	7.4	0.6
Cn1nc(C#N)c(=O)[nH]c1=O	1.6	.	.	-11.7	0.7
CCOC(=S)N/C(=N\S(=O)(=O)c1ccccc1)c1ccccc1	14.0	i	2.7	15.7	-2.4
CC(=O)N1CC(C)Oc2ccc(S(=O)(=O)NC(CC(=O)O)c3ccccc3)cc21 (stereo unspecified)	6.9	i	1.9	-0.6	-1.5
CCCCOc1[nH]c2nc(-c3ccco3)n(Cc3ccco3)c(=N)c2c1C#N	17.3	+	126.6*	94.6	-61.5
O=C(c1cccc(S(=O)(=O)NCc2ccccc2)c1)N1CCN(c2cccc(C(F)(F)F)c2)CC1	9.2	+	15.7	12.2	-4.8
CC(OC(=O)CC(C)c1ccccc1)C(=O)Nc1ccc(Cl)cn1 (stereo unspecified)	-2.5	.	.	-2.0	-2.7
S=C(c1ccc(N2CCOCC2)cc1)N1CCOCC1	-13.3	i	5.0	37.9*	-1.5
Cc1c(Cc2ccccc2)c(=O)oc2cc(OC(C)C(=O)NCC3CCC(C(=O)O)CC3)c(Cl)cc12 (stereo unspecified)	-6.3	i	1.5	1.4	10.5
CCC(C(=O)OCC(=O)N1CCN(c2ccc(OC)cc2)CC1)c1ccccc1 (stereo unspecified)	0.7	.	.	-8.8	.
CC1(C(=O)N2CCCCC2)CCN1C(=O)c1ccccc1CCc1ccccc1 (stereo unspecified)	0.9	.	.	3.3	-2.9
O=CN1CCc2scc[n+]2-c2ccccc21	36.4*	i	26.8	38.6	-2.6
COc1cccc(Nc2ccc(N3CCCCC3)cc2)c1OC	15.5	.	.	59.6*	-15.5
O=C(CSC1=NCCS1)Nc1cccc2ccccc12	2.2	i	-11.1	35.1	-1.4
COc1cc(/C=C2\C(=O)N(c3ccc(NC(C)=O)cc3)N=C2c2ccccc2)ccc1O	11.7	i	-0.7	-70.4	6.4
O=C(CSCC(=O)N1CCCCC1)Nc1nc(-c2ccccc2)c(-c2ccccc2)s1	-6.1	+	80.2*	-14.5	-10.0
CCOc1ccc(NC(=O)Cn2c(=O)n(CC3CCCO3)c(=O)c3ccccc32)cc1 (stereo unspecified)	3.7	i	+	-3.2	-0.8
Cc1cnc(C(=O)N(CC(C)C)c2c(N)n(CC(C)C)c(=O)[nH]c2=O)cn1	1.3	.	.	0.0	-4.9
CCCNC(=O)c1ccc2c(c1)C1C3CCC(C3)C1C(c1ccccc1)N2 (stereo unspecified)	48.4*	i	2.8	6.4	-7.9
C(=N\C(/N=C/c1ccco1)c1ccco1)/c1ccco1	24.5	+	102.7*	12.1	-3.2
COc1ccc2nc(N3CCCCC3)c(C#N)cc2c1	13.0	i	15.2	40.5*	-11.7
COc1cc(/C=N/NC(=O)c2cc(-c3ccco3)nc3ccccc23)cc(OC)c1O	5.6	?	?	-10.7	1.8
SMILES	SKN-1 inh	PABP FP inh	eIF4H FP inh	MLLE-PAM2 inh	MT1-MMP act inh
COc1ccc(C(CC(=O)N2CCCC2)c2c(OC)cc(OC)c3c(-c4ccccc4)cc(=O)oc23)cc1 (stereo unspecified)	18.3	i	87.4*	-1.4	-31.5
COc1ccc(-n2cnnc2SCC(=O)Nc2cc(C)on2)cc1	6.5	+	63.4*	-6.2	-2.4
O=[N+]([O-])c1cc(Br)cc(C=Nc2ccc3c(c2)OCO3)c1O	10.1	+	69.4*	-6.1	-4.0
COc1ccc2nc(NC(C)=O)sc2c1	1.9	i	-4.9	-2.0	1.9
Cc1cc(=O)n2ccccc2c1C#N	8.4	i	-2.0	3.1	4.5
COc1ccccc1CNC(=O)CSC1=NCCS1	6.3	i	-7.5	41.2*	-1.6
CCOc1ccc(C(=O)CC(Sc2ccc(C)cc2)C(=O)O)cc1 (stereo unspecified)	9.8	i	5.0	34.7	-3.5
Cc1ccc(NS(=O)(=O)c2cc3c4c(cccc4c2)C(=O)NC3=O)cc1C	23.4	+	57.0	0.4	-50.8
COc1ccc(CCNC(=O)c2ccc3c(=O)n(Cc4ccco4)c(=S)[nH]c3c2)cc1OC	-7.1	+	72.8*	-28.8	-9.5
COc1ccccc1CNC(=O)CSc1ccc(Br)cc1	10.2	i	-5.8	12.6	0.4
N#Cc1c(SCC(=O)Nc2nccs2)sc2c(O)cc(=O)[nH]c12	8.3	+	68.4*	-23.2	-0.9
NC(=O)C1CCN(C(=O)COc2ccc3ccc(=O)oc3c2)CC1	-2.5	i	-3.3	8.5	3.4
O=C(c1ccc(Br)o1)N1CCC(Cc2ccccc2)CC1	-3.6	i	1.0	4.5	-1.9
O=C(c1ccco1)N1CCN(CCCCN2C(=O)c3ccccc3C2=O)CC1	-2.9	i	12.2	3.3	-0.7
O=C1OC2(CCCC2)OC(=O)C1=Cc1c[nH]c2ccccc12	-4.6	+	?	-15.3	-0.9
CN1N=C(N)c2cn(C3OC(COP(=O)(O)O)C(O)C3O)c3ncnc1c23 (stereo unspecified)	-1.4	.	.	50.9*	-19.1
N#CC(=C=[N-])c1nc2ccccc2nc1-[n+]1cccc(NC(=O)c2ccccc2)c1	7.2	i	22.5	-5.7	2.0
CC(=O)Nc1nc2c(s1)CCc1ccccc1-2	2.4	i	-5.0	5.7	0.4
Cc1cc2ncn(C(=O)c3cc(-c4ccccc4)nc4ccccc34)c2cc1C	8.8	+	+	11.2	2.8
CCN(CC)CCCN1C(=O)C(=O)/C(=C(/O)c2ccc(C)cc2)C1c1ccccn1 (stereo unspecified)	7.2	+	3.1*	-1.5	-6.5
CCN1CCN(c2nc3sc4c(c3c3ncnn23)CC(C)CC4)CC1 (stereo unspecified)	64.8*	i	-7.6	-0.3	-4.1
O=c1cc(O)n(-c2ccccc2F)c(=S)[nH]1	5.9	+	45.8*	-2.0	-10.0
CCc1c(C)sc(NC(=O)c2cc(C)on2)c1C#N	7.8	i	4.9	17.8	6.5
CCCCCCCCC[n+]1cccc2c3ccccc3ccc21	14.8	i	-8.2	-9.2	-47.3
Cc1cnc(C=NNC(N)=S)c2cccc(N)c12	2.4	.	.	42.7*	2.7

Compound activity from PubChem BioAssay.
